Assay results published in ChEMBL document CHEMBL3102817, “Mycoleptones A-C and polyketides from the endophyte Mycoleptodiscus indicus” (J Nat Prod, 2014).
pIC50: −log10 of the molar value.

Legend:
[1] = Cytotoxicity against human HCT8 cells by colorimetric method; assay type: functional, cell-based; conditions: HCT-8
MDA-MB-435 = assay: Cytotoxicity against human MDA-MB-435 cells by colorimetric method; assay type: functional, cell-based
SF-295 = assay: Cytotoxicity against human SF295 cells by colorimetric method; assay type: functional, cell-based
Leishmania donovani = assay: Antileishmanial activity against Leishmania donovani by AlamarBlue assay; assay type: functional, organism-based
Outline: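 Microplate Alamar Blue (MABA) growth-inhibition assay on *L. donovani*, with amphotericin B and pentamidine as reference drugs.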

Leishmania major = assay: Antileishmanial activity against Leishmania major by AlamarBlue assay; assay type: functional; conditions: read-out: LD50 (the source's name)
[2] = Cytotoxicity against human lymphocytes by colorimetric method; assay type: cell-based; conditions: Lymphocyte
HL-60 = assay: Cytotoxicity against human HL60 cells by colorimetric method; assay type: functional, cell-based
PC-3 = assay: Cytotoxicity against human PC3 cells by colorimetric method; assay type: functional, cell-based

Row | Compound | pIC50 [1] | pIC50 (MDA-MB-435) | pIC50 (SF-295) | pIC50 (Leishmania donovani) | LC50 (Leishmania major) | pIC50 [2] | pIC50 (HL-60) | pIC50 (PC-3)
1 | CC1=CC2=C(C=O)C(=O)[C@](C)(O)[C@@H](O)C2=CO1 | 4.89 | 4.46 | 4.55 | 4.09 | 20.5 µM | < 3.95 | 4.41 | –
2 | CC1=CC2=C(CC3=C4C=C(C)OC=C4[C@H](O)[C@@](C)(O)C3=O)C(=O)[C@](C)(O)[C@@H](O)C2=CO1 | < 4.24 | < 4.24 | < 4.24 | < 4.03 | 28.5 µM | < 4.24 | < 4.24 | 5.00
3 | COc1cc2oc(C)cc(=O)c2c(O)c1C | < 3.95 | < 3.95 | < 3.95 | < 3.74 | 39.9 µM | < 3.95 | < 3.95 | < 3.95
4 | CC1=CC2=C(Cc3c(O)c(C)c4c(c3O)C(=O)OC(C)C4)C(=O)[C@](C)(O)[C@@H](O)C2=CO1 (stereo partly drawn) | < 4.24 | < 4.24 | < 4.24 | – | 21.7 µM | < 4.24 | < 4.24 | 5.15
5 | COc1cc2oc(CO)cc(=O)c2c(O)c1C | < 3.98 | < 3.98 | < 3.98 | – | – | < 3.98 | < 3.98 | < 3.98
6 | CC(=O)O[C@H]1C2=COC(C)=CC2=C(C=O)C(=O)[C@]1(C)OC(C)=O | 4.86 | 4.57 | 4.58 | 4.23 | 19.8 µM | < 4.11 | 4.66 | –
7 | CC(=O)O[C@H]1C2=COC(C)=CC2=C(CC2=C3C=C(C)OC=C3[C@H](OC(C)=O)[C@@](C)(OC(C)=O)C2=O)C(=O)[C@]1(C)OC(C)=O | < 4.38 | < 4.38 | < 4.38 | – | – | < 4.38 | < 4.38 | 4.48
8 | C[C@@H]1[C@H](O)[C@@H](C)/C=C/C=C/C=C/C=C/C=C/C=C/C=C/[C@H](O[C@@H]2O[C@H](C)[C@@H](O)[C@H](N)[C@@H]2O)C[C@@H]2O[C@](O)(C[C@@H](O)C[C@@H](O)[C@H](O)CC[C@@H](O)C[C@@H](O)CC(=O)O[C@H]1C)C[C@H](O)[C@H]2C(=O)O [AMPHOTERICIN B] | – | – | – | 6.85 | – | – | – | –
9 | COc1cccc2c1C(=O)c1c(O)c3c(c(O)c1C2=O)C[C@@](O)(C(=O)CO)C[C@@H]3O[C@H]1C[C@H](N)[C@H](O)[C@H](C)O1 [DOXORUBICIN] | – | 5.82 | 6.15 | – | – | 6.15 | – | 6.39
10 | CN[C@@H]1[C@@H](O)[C@@H](O[C@@H]2[C@@H](O)[C@H](O[C@H]3O[C@H]([C@@H](C)O)[C@@H](O)[C@H](O)[C@H]3N)[C@@H](N)C[C@H]2N)OC[C@]1(C)O [GENETICIN] | – | – | – | – | 3.43 µM | – | – | –
11 | COc1cc2oc(C)cc(=O)c2c(O)c1OC [STELLATIN] | < 3.98 | < 3.98 | < 3.98 | < 3.77 | 34.5 µM | < 3.98 | < 3.98 | 4.69
